Only some compounds are listed: those with a hit (about 3.1% of all), similar ones and a draw of the others.
HSF1 inhib = HSF1 inhibition; NIH3T3-HGL HSE-luciferase, MG132-induced, luminescence 8 h; active compounds read low; AID 2098; activity change, negative = inhibition, % at 7.5 µM (by protocol); 300,000 compounds, 0.77% hits;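 active means more than half of replicate wells show activity change below -50%, luminescence cut by over half; inconclusive means some wells, but at most half, below -50%; inactive means no replicate well below -50%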;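 further: luciferase reports HSF-1 transcriptional activity via heat shock element; 0% = median of DMSO wells and -100% = zero luminescence signal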
Hsp70 activator = Hsp70 transcriptional activation, primary screen; HeLa Hsp70 promoter luciferase reporter, luminescence; scaled: vehicle 0, proteasome-inhibitor control 100%; activation, % at 10 µM; 200,000 compounds, 0.04% hits;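 active means activation above the mean across all tested compounds plus 3 SD, cutoff set per campaign, cut at about 5.5% in these data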;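 further: 100% = MG132 at 30 µM as the positive control and 0% = DMSO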
HSF-1 act = increases HSF-1 driven luciferase reporter signal. NIH3T3-HGL HSF-1 luciferase reporter, MG132, 8 h; 100% = twice DMSO control signal. activation, % at 9 µM. 300,000 compounds, 1.7% hits;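 active means mean replicate activation of at least 50% with a set share of replicates each reaching 50%; inconclusive means only one of those two conditions met; inactive means mean below 50% and too few replicates reaching it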;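 further: 0% = median of the neutral control wells and 100% = twice that signal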
HKDC1 inhibitor = inhibitors of human hexokinase HKDC1; inhibition, % at 20 µM; 340,000 compounds, 0.16% hits; AID 493160; recombinant HKDC1, G6PDH/diaphorase resazurin coupled fluorescence; Q2TB90;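 active means inhibition above about 35% when tested at 20 µM, limit read from the data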;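 further: plate controls were DMSO wells with enzyme for no effect and DMSO wells lacking enzyme for full effect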
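Incubation: 90 min at room temperature in dark / Material: recombinant HKDC1 (HK5) hexokinase enzyme, produced in-house / Quantity: enzyme 5 µg/mL final / Compound: one dose of 20 µM, 1% DMSO / Reagent: glucose and ATP substrates / Buffer or medium: Tris pH 8.0 buffer with MgCl2, Tween-20, BSA, BME / Technique: resorufin fluorescence at 613 nm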
HSP90 inh = HSP90 refolding inhibition in rabbit reticulocyte lysate. 290,000 compounds, 0.91% hits. inhibition, % at 5.6 µM. luciferase refolding luminescence, 3 h;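 active means inhibition above the screen-wide mean plus 3 SD, computed separately per campaign, cut at about 16% in these data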;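 further: 0% = DMSO wells and 100% = 60 µM geldanamycin wells; inhibitors lower the luminescence because luciferase stays unfolded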
Tb hexokinase = blocks Trypanosoma brucei hexokinase 1 activity | 220,000 compounds, 0.11% hits | inhibition, % at 10 µM | recombinant TbHK1, G6PDH-coupled NADH A340 | AID 1430;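 active means inhibition of 50% or more in the single-dose primary screen; inactive means inhibition below 50%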
HSP90 inh confirm = HSP90 inhibition, confirmation assay; AID 1846; inhibition, % at 5.9 µM; shares compounds with HSP90 inh; rabbit reticulocyte lysate, luciferase refolding luminescence, 3 h; 2,300 compounds, 64% hits; in the data active means inhibition above about 18%;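 further: 0% = vehicle wells and 100% = reference inhibitor wells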
luciferase ctr = counter-screen for HSP90 inhibitors: inhibitors of firefly luciferase | 2,300 compounds, 48% hits | inhibition, % at 5.9 µM | purified native firefly luciferase, luminescence | shares compounds with HSP90 inh;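 active means inhibition above the mean inhibition of all tested sample wells plus 3 SD, cut at about 10% in these data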;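 further: 0% = DMSO with luciferase and 100% = wells lacking luciferase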
Target sequence (P08659 whole entry, looked up): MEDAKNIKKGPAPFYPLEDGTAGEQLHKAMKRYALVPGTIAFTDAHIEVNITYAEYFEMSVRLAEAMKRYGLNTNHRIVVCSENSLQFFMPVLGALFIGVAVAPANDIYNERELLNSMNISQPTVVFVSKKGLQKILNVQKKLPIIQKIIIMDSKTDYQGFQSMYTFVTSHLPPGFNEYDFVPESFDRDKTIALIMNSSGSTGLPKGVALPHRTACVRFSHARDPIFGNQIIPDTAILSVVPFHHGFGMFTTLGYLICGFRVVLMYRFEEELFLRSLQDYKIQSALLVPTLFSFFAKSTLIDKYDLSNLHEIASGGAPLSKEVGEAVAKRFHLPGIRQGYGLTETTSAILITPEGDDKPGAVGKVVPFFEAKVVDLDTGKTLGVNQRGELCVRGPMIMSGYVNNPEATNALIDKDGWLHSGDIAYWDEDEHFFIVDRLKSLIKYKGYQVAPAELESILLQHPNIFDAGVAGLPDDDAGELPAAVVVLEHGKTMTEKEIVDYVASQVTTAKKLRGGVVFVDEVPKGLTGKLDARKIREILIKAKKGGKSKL
The depositor's hits bear a star; ? = inconclusive; nt = no result given.

SMILES	HSF1 inhib	Hsp70 activator	HSF-1 act	HKDC1 inhibitor	HSP90 inh	Tb hexokinase	HSP90 inh confirm	luciferase ctr
COc1cc(CC(=O)N2CCN(C(=O)C3CCCO3)CC2)cc(OC)c1OC (configuration not stated)	nt	nt	nt	-3.5	nt	nt	nt	nt
O=C(NCCc1ccc(Cl)cc1)c1ccc2c(c1)OCCO2	12.8	nt	1.0	-5.7	17.6*	nt	26.9*	23.4*
O=C(Nc1ccc(Br)cc1F)c1ccc2c(c1)OCCO2	-1.8	nt	25.0	-1.5	54.5*	nt	50.0*	41.0*
CCCCn1c(SC(C)C(N)=O)nc2cc(C(=O)OC)ccc2c1=O (configuration not stated)	-4.1	-0.4	-8.1	-0.1	28.1*	-4.1	-1.6	-6.4
CCOC(=O)C1=CN(C(C)C)CCC1=O	nt	nt	nt	-7.2	nt	nt	nt	nt
Cc1ccc(/C=N/NC(=O)c2cc(C)oc2C)cc1	7.8	nt	20.4	-3.4	0.9	-1.5	nt	nt
O=C(Nc1ccc(NC(=O)C2CCCCC2)cn1)c1ccco1	7.9	-0.3	26.2	-5.5	21.6*	8.7	54.8*	47.5*
O=C(N/N=C/c1ccccc1)C(=O)N/N=C/c1ccccc1	4.5	nt	1.8	0.1	2.0	nt	nt	nt
O=C(OCc1ccccn1)c1ccc(COc2ccc3ccccc3c2)o1	19.6	nt	32.9	6.4	44.5*	-7.4	63.2*	-11.4
CC(C)c1ccc(N(CC(=O)NCc2cccnc2)S(=O)(=O)c2ccccc2)cc1	10.6	nt	14.5	-4.6	26.6*	nt	0.6	-3.0
S=C(NCc1ccccn1)Nc1ccc(Cl)cc1	11.2	0.2	7.3	-8.8	5.8	2.8	nt	nt
CN(C)/N=C/C=C1\CC/C(=C\c2ccc(Br)cc2)C1=O	-0.6	-0.2	-0.3	-3.0	2.9	-5.6	nt	nt
Cc1ccc(C(C#N)c2ccc(Cl)nn2)cc1 (configuration not stated)	5.2	-0.2	20.3	-4.4	-0.8	-5.2	nt	nt
O=c1c2ccccc2nc(SCc2ccccc2)n1Cc1ccco1	7.9	-0.1	-6.1	2.2	-2.3	8.9	nt	nt
COc1ccc(S(=O)(=O)NCC(c2ccc3c(c2)OCO3)N2CCOCC2)cc1 (configuration not stated)	0.4	nt	-24.8	-2.5	nt	nt	nt	nt
CC(C)(C)c1nc(SCC(=O)Nc2ccc3c(c2)OCCO3)c2ccccc2n1	2.2	-0.3	-6.3	-9.2	3.1	8.0	nt	nt
COc1ccc2nc(/C=N/NC(=O)[C@@H]3CCCN3C(=O)OC(C)(C)C)ccc2c1	-3.9	nt	-12.6	5.8	40.6*	-48.6	25.7*	-1.3
CCOC(=O)c1ccc(S(=O)(=O)N2CCN(C/C=C/c3ccccc3)CC2)cc1	nt	nt	nt	-1.6	nt	nt	nt	nt
O=C(Nc1ccccc1C(=O)N1CCCC1)c1ccccc1	-12.2	0.0	-13.9	4.3	27.2*	1.5	-3.2	-4.7
Nn1cnnc1N/N=C/c1ccc(Cl)c([N+](=O)[O-])c1	-97.6*	-0.4	-97.5	13.1	46.3*	9.3	-3.3	-6.1
CCOC(=O)c1cnc2c(-c3ccccc3)c(C)nn2c1N	-1.4	-0.3	12.0	5.9	3.3	-10.5	nt	nt
O=C(c1ccc(N2CCOCC2)cc1)c1cccs1	13.8	-0.3	26.9	-8.1	18.1*	10.5	42.2*	21.2*
COc1cccc(CNC(C)(C)CO)c1OCc1ccc(Cl)cc1	-10.8	0.1	-8.3	-1.2	-3.2	1.5	nt	nt
COc1ccc(/C=C/C(=O)NC(=S)NNC(=O)c2cc(OC)c(OC)c(OC)c2)cc1	-5.5	nt	10.6	-26.7	25.6*	-90.7	60.7*	26.9*
Clc1ccc(-n2ncc3c(N4CCCC4)ncnc32)cc1	0.8	0.1	-12.3	-6.0	30.8*	21.0	61.8*	58.5*
SMILES	HSF1 inhib	Hsp70 activator	HSF-1 act	HKDC1 inhibitor	HSP90 inh	Tb hexokinase	HSP90 inh confirm	luciferase ctr
Cn1c2ccccc2c(=O)c2ccc(C#CC3(O)CCCCC3)cc21	-64.8*	nt	-66.1	12.9	59.1*	nt	66.4*	65.0*
Cc1nnc(N/N=C/c2cc([N+](=O)[O-])c(N3CCC(C)CC3)cc2N2CCC(C)CC2)n1N	-28.6	-0.3	-42.1	1.5	75.6*	-30.8	-9.2	-8.7
O=[N+]([O-])/C(C(=C(Cl)Cl)N1CCOCC1)=C1\NCCO1	-6.1	-0.2	-11.0	4.0	1.6	-16.7	nt	nt
Cc1nc(C)n(CCNC(=O)c2ccco2)n1	1.1	nt	-13.9	-7.0	35.5*	nt	4.6	1.7
C/C(=N\Nc1ccc(Cl)c(C(=O)O)c1)c1cccc([N+](=O)[O-])c1	0.5	nt	6.0	8.3	18.5*	2.1	1.6	-14.2
C/C(=N\Nc1ccc(C(=O)O)cc1)c1ccc(Br)cc1	-19.5	nt	-33.5	-1.4	46.0*	-76.6	77.5*	67.3*
O=C(CCCCn1cnc2c(=S)nc[nH]c21)Nc1ccc(C(=O)O)c(O)c1	nt	nt	nt	0.1	nt	nt	nt	nt
Cc1oc(C(=O)O)cc1COc1ccc2c3c(c(=O)oc2c1)CCC3	2.0	-0.4	21.6	11.2	19.3*	-8.4	8.2	-14.8
COc1ccc(-c2nc3ccccc3s2)cc1O	18.8	-0.3	43.0	3.9	37.7*	-13.8	77.7*	71.7*
Cc1c(C)c2ccc(OCC(=O)Nc3ccccn3)cc2oc1=O	5.9	nt	-11.1	-0.5	25.4*	nt	64.5*	27.9*
Cc1ccc(C(=O)O)cc1N1C(=O)c2cccc3c([N+](=O)[O-])ccc(c23)C1=O	-9.3	nt	-10.2	13.9	3.0	nt	nt	nt
CC(C)(C)NC(=O)C(c1ccncc1)N(C(=O)c1csnn1)c1cccc2ccccc12 (configuration not stated)	11.1	-0.3	13.7	-2.3	0.2	0.3	nt	nt
C=CCNC(=S)N/N=C/c1ccc(-c2cccc([N+](=O)[O-])c2)o1	22.3	-0.3	32.9	-3.8	-1.0	-25.6	nt	nt
COc1ccc(C(=O)N2CCC(n3nccc3NC(=O)C3CC3)CC2)cc1F	-1.6	nt	9.4	-4.6	-2.9	nt	nt	nt
O=C1CSC(c2ccccn2)N1c1ccc(Br)cc1 (configuration not stated)	14.4	0.3	2.6	-4.6	3.0	-0.6	nt	nt
C[N+](C)(C)CCC(=O)N1C/C(=C/c2ccccc2)C(=O)/C(=C\c2ccccc2)C1	-1.1	nt	-1.1	15.2	nt	nt	nt	nt
CCN(CC)c1ccc(/C=N/NC(=O)c2ccoc2C)cc1	9.1	nt	30.4	2.8	31.5*	-64.4	58.9*	54.0*
C/C(=N\Nc1ccc(C(=O)O)cc1)c1ccc(Cl)s1	0.5	nt	-1.0	-0.3	21.7*	nt	28.8*	22.1*
O=C(C[n+]1cccc(NC(=O)c2ccccc2)c1)c1cccc([N+](=O)[O-])c1	-2.8	-0.2	11.3	-6.8	-1.7	4.2	nt	nt
Cc1cc(Cl)ccc1OCC(=O)N(Cc1cccs1)C1CCS(=O)(=O)C1 (configuration not stated)	15.5	nt	41.3	1.2	22.9*	nt	2.2	-4.3
O=C(Nc1ccccc1)Nc1ccc(C(=O)N2CCCC2)cc1	13.3	-0.1	43.8	-2.3	22.2*	-1.6	42.8*	20.1*
c1c2c(cc3sc(N4CCOCC4)nc13)OCO2	11.0	0.0	41.0	-1.9	2.0	1.1	nt	nt
O=[N+]([O-])c1cccnc1N/N=C/c1ccccc1O	-34.1	-0.1	-42.8	-1.2	21.8*	-6.8	14.4	-1.4
CCn1cc(C(=O)NC2CCc3ccccc32)c(=O)c2ccc(C)nc21 (configuration not stated)	-5.6	-0.3	20.3	nt	26.8*	7.0	-2.6	-8.8

Screens deposited in PubChem BioAssay by several laboratories.
